Screens: PubChem, Johns Hopkins Ion Channel Center
Rows were chosen to be rich in hits. Some 2.9% of all compounds tested hit in one or more screens of this group.
Kir21 inh = Kir2.1 (mouse) channel inhibition; B-score at 10 µM; HEK293-Kir2.1, FluxOR thallium flux fluorescence; stronger effect = lower value; 310,000 tested, 0.85% active; P35561;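 active means fluorescence ratio B-score at or below minus 3 SD of library scores, with starting-brightness B-score within 2 SD, cut at about -4.2 in these data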;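 further: channel flux triggered by added potassium and thallium sulfate stimulus; B-score of peak minus minimum fluorescence over baseline after thallium stimulus; more negative B-score means stronger Kir2.1 block with less thallium influx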
Target sequence (P35561 whole entry, looked up): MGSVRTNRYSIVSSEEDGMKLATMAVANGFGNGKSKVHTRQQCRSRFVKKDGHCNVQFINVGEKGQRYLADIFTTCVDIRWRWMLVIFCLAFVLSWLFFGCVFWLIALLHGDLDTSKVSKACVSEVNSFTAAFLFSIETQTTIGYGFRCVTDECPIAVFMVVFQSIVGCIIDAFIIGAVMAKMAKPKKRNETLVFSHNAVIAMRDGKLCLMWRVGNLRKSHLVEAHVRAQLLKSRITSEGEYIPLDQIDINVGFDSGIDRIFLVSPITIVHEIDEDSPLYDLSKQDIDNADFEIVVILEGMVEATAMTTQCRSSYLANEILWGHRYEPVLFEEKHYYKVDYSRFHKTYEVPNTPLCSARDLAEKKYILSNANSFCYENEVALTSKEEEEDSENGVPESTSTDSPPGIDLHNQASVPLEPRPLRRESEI
TRPC6 act = activators of mouse TRPC6 channel; AID 2550; 310,000 tested, 0.13% active; B-score at 10 µM; HEK293-TRPC6 membrane potential dye fluorescence; stronger effect = higher value; Q61143;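 active means B-score of the integrated fluorescence ratio above library mean plus 3 SD, and starting fluorescence ratio within library mean plus 5 SD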;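 further: higher score means more depolarization so channel activation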
TRPC6 inh = blocks the mouse TRPC6 cation channel; B-score at 10 µM; Q61143; HEK293-TRPC6, membrane potential dye, ACh-evoked depolarization; stronger effect = lower value; 310,000 tested, 1.1% active;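 active means B-score under library mean minus 3 SD, initial fluorescence not abnormally high, positive integrated signal ratio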;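 further: B-score derived from integrated fluorescence ratio over the kinetic read; more negative B-score means stronger inhibition of depolarization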
TRPC4 inh = blocks the mouse TRPC4 cation channel. AID 2247. B-score at 10 µM. HEK293 TRPC4beta/mu-opioid, DAMGO-evoked Fluo4 calcium flux; stronger effect = lower value. 300,000 tested, 0.39% active;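 active means B-score over 3 SD under the library average, no early fluorescence shift, positive overall ratio signal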
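Assay system: HEK293 cells with stable TRPC4beta plus mu-opioid receptor expression; Probe or stimulus: DAMGO in two steps, submaximal then maximal; Dosing: single-point compound dosing; Measured by: Fluo4 calcium-dye fluorescence, kinetic read; Read-out basis: B score from integrated Fluo4 fluorescence ratio.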
TRPC4 act = activators of mouse TRPC4 channel; Q9QUQ5; HEK293 TRPC4beta/mu-opioid, Fluo4 calcium fluorescence; stronger effect = higher value; B-score at 10 µM; 310,000 tested, 0.49% active; AID 2237;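 active means B-score above 5 SD of library B-scores, and initial fluorescence ratio not above library mean plus 5 SD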;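 further: positive B-score marks a calcium rise read as TRPC4 activation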
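Incubation: 45 min room-temperature Fluo4 loading, 110 s read / System: HEK293 cells stably co-expressing mouse TRPC4beta and mu-opioid receptor / Signal: Fluo4 fluorescence, kinetic / Control set: buffer (low) and maximal DAMGO (high) / Measure: integrated baseline-normalised fluorescence ratio, converted to per-well B score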
TRPC4 PAM = TRPC4 (mouse) allosteric potentiation; HEK293 TRPC4beta/mu-opioid, DAMGO EC20, Fluo-4 Ca2+ flux; stronger effect = higher value; B-score at 10 µM; 310,000 tested, 0.42% active; AID 2227;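 active means B-score of calcium response area above 5 SD of library B-scores, with initial fluorescence ratio within 5 SD of library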
TRPC4 spec 2 = second check of whether TRPC6 inhibitors also affect mouse TRPC4. shares compounds with TRPC6 inh. inhibition, % at 10 µM. 920 tested, 42% active. HEK293 TRPC4/MOR, membrane potential dye fluorescence; channel activated by saturating DAMGO dose;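 active means compounds whose fluorescence signal differed from control wells by over 3 SD, either direction, in both duplicate plates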
TRPC4 spec = tests whether TRPC6 inhibitors also affect mouse TRPC4; AID 2777; activity change, negative = inhibition, % at 10 µM; 920 tested, 61% active; HEK293 TRPC4/mu-opioid, membrane potential fluorescence; shares compounds with TRPC6 inh;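 active means rise or fall in signal beyond 3 SD of buffer-only wells in both replicate plates, either sign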;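 further: integrated kinetic ratio of fluorescence range over baseline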
HEK293 MPD ctr 2-1 = parental HEK293 nonspecific activity of TRPC6 inhibitors, second screen; shares compounds with TRPC6 inh; AID 2779; 920 tested, 31% active; signal change vs control, % at 10 µM; parental HEK293 membrane potential dye fluorescence; maximal acetylcholine challenge after compound addition;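 active means membrane potential signal moving either way by over 3 SD of the maximum-effect control, in both duplicate plates, meaning non-specific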
HEK293 MPD ctr-1 = counter-screen for TRPC6 inhibitors: effect in parental HEK293 cells. membrane potential signal change, % at 10 µM. parental HEK293 membrane potential dye fluorescence. shares compounds with TRPC6 inh. 920 tested, 60% active. AID 2780;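 active means membrane potential signal shifting up or down by more than 3 SD of buffer-only wells, on both duplicate plates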
HEK293 MPD ctr-2 = counter-screen for TRPC6 modulators: effect in parental HEK293 cells; shares compounds with TRPC6 inh; membrane potential dye fluorescence; membrane potential signal change, % at 10 µM; 2,400 tested, 51% active; AID 488924;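 active means membrane potential signal moves up or down beyond 5 SD from buffer-only wells, on both duplicate plates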
HEK293 MPD ctr 2-2 = second counter-screen for TRPC6 modulators: effect in parental HEK293 cells | shares compounds with TRPC6 inh | membrane potential dye fluorescence; after compound, maximal acetylcholine stimulation | inhibition, % at 10 µM | 2,400 tested, 14% active | AID 488926;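 active means membrane potential signal drops by more than 5 SD from the mean control signal, in both duplicate plates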
TRPC4 ctr mod = tests whether TRPC6 modulators also affect mouse TRPC4 | shares compounds with TRPC6 inh | percent change from control (negative = decrease, positive = increase), % at 10 µM | AID 488927 | HEK293 TRPC4/mu-opioid, membrane potential fluorescence | 2,400 tested, 69% active;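 active means membrane potential signal moved up or down beyond 5 SD of buffer control wells, in both duplicate plates, actives on both sides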
TRPC4/MOR inh 2 = second check of whether TRPC6 modulators also affect mouse TRPC4 | shares compounds with TRPC6 inh | HEK293 TRPC4/mu-opioid, membrane potential dye fluorescence; stimulated with maximal-effect DAMGO | inhibition, % at 10 µM | 2,400 tested, 55% active | AID 488928;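 active means drop in membrane potential signal beyond 5 SD of the control wells in both duplicate plates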;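 further: TRPC4 counter screen for TRPC6 hits run under conditions tuned for TRPC6 not TRPC4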
TRPC6 block conf = mouse TRPC6 inhibitor confirmation. shares compounds with TRPC6 inh. HEK293-TRPC6, membrane potential dye, ACh-evoked depolarization. inhibition, % at 10 µM. 3,300 tested, 43% active;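 active means fluorescence ratio falls more than 5 SD below the full-stimulation control mean, in both duplicate runs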;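 further: integrated fluorescence ratio of peak minus minimum over baseline after agonist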
TRPC6 act conf = confirmation of mouse TRPC6 activators; 2,800 tested, 11% active; HEK293-TRPC6 membrane potential dye fluorescence, FDSS; activation, % at 10 µM; shares compounds with TRPC6 inh;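 active means ratio signal rise beyond 5 SD above unstimulated control wells' mean, seen in both duplicate runs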
Numbers stand for hits; 0 = inactive; - = not tested or not shown.

SMILES	Kir21 inh	TRPC6 act	TRPC6 inh	TRPC4 inh	TRPC4 act	TRPC4 PAM	HEK293 MPD ctr-2	HEK293 MPD ctr 2-2	TRPC4 ctr mod	TRPC4/MOR inh 2	TRPC6 block conf	TRPC6 act conf	others
NCCCC(=O)N1c2ccccc2Sc2ccc(Cl)cc21	0	0	-5.3	0	0	0	0	0	0	54%	64%	0
ClCc1nc2ccccc2c2ccccc12	0	0	0	0	0	0	-	-	-	-	-	-
O=C(NN=C1CCCC1)c1ccccc1OCc1ccc(Cl)cc1	0	0	0	0	0	0	-	-	-	-	-	-
COc1cc(OC)c(OC)cc1CN(C)CC1CCCN(CCc2ccccc2F)C1 (stereo not drawn)	0	0	0	0	0	0	-	-	-	-	-	-
CC1(C)CC(=NOC(=O)c2ccccc2)CC(C)(C)N1O	0	0	0	0	0	0	-	-	-	-	-	-
Cn1c(-c2ccc3c(c2)OCO3)cnc1NCc1ccccc1Cl	-4.3	0	-5.3	0	0	0	0	0	0	68%	0	0
NCC12CC3CC(C1)CC(c1ccc(Cl)cc1)(C3)C2	-10	0	-7.1	0	61	0	-	-	-	-	72%	0	TRPC4 spec 2=31%;TRPC4 spec=0;HEK293 MPD ctr 2-1=0;HEK293 MPD ctr-1=-136%
NS(=O)(=O)c1cc(C(=O)NC2CCSc3ccccc32)ccc1Cl (stereo not drawn)	0	13	0	0	0	0	122%	0	32%	0	0	70%
N#CCCN1CCCc2cc(N=Nc3ccc(C(F)(F)F)cc3)ccc21	0	0	0	0	0	0	-	-	-	-	-	-
CCc1cc(CNC(=O)C2CCC(=O)N(Cc3cccc(F)c3)C2)on1 (stereo not drawn)	0	0	0	0	0	0	-	-	-	-	-	-
COc1ccc(NC(=O)C2CCN(S(=O)(=O)c3ccc(OC)c(OC)c3)CC2)cc1	0	0	0	0	0	0	-	-	-	-	-	-
CCOc1ccc(OCc2ccc(C(=O)OCc3ccccn3)o2)cc1	0	0	-6	0	0	0	0	0	11%	0	0	0
Cc1cccc2sc(N(CCCN(C)C)C(=O)c3ccco3)nc12	0	0	-6.8	0	0	0	-	-	-	-	99%	0	TRPC4 spec 2=24%;TRPC4 spec=-19%;HEK293 MPD ctr 2-1=9.0%;HEK293 MPD ctr-1=0
O=C1N/C(=N\S(=O)(=O)c2ccccc2)S/C1=C\c1cc([N+](=O)[O-])ccc1O	0	26.7	0	0	0	0	249.0%	0	46.0%	0	0	159.5%
CC(C)CC1CCCCC1OC(=O)C[N+]1(C)CCCCC1 (stereo not drawn)	0	0	-8.67	0	0	0	-	-	-	-	87.1%	0	TRPC4 spec 2=0;TRPC4 spec=0;HEK293 MPD ctr 2-1=15.5%;HEK293 MPD ctr-1=0
O=C(CCC(=O)Nc1ccc(Br)cc1)N/N=C/c1ccc(O)cc1	0	0	0	0	0	0	-	-	-	-	-	-
COc1ccc(CCC(C)Nc2ccccc2F)cc1 (stereo not drawn)	0	0	0	0	0	0	-	-	-	-	-	-
Cc1cnc(NC(=O)C2CC(=O)N(c3cccc(Cl)c3)C2)s1 (stereo not drawn)	0	0	0	0	0	0	-	-	-	-	-	-
CCOC(=O)c1ccccc1NC(=O)c1c(F)c(F)c(F)c(F)c1F	0	0	-6.21	0	0	0	0	0	0	0	0	0
COc1ccccc1Nc1nnc(SCC(=O)N2CCCC2=O)s1	0	0	-5.09	0	0	0	0	0	0	0	0	0
CCCCNC(=O)c1cc2c(=O)n3cccc(C)c3nc2n(CCN2CCOCC2)c1=N	0	0	-6.6	0	0	0	-	-	-	-	0	0	TRPC4 spec 2=0;TRPC4 spec=0;HEK293 MPD ctr 2-1=-26%;HEK293 MPD ctr-1=0
COCCNC(=O)c1ccc2c(c1)C(=O)c1ccccc1-2	0	0	0	0	0	0	-	-	-	-	-	-
Cc1ccccc1OCC(=O)N/N=C1\SCC(=O)N1Cc1ccccc1	0	0	0	0	0	0	-	-	-	-	-	-
COc1ccc2occ(C(=O)c3coc4ccc(O)c(CN(C)C)c34)c2c1	0	0	-13	0	0	0	-146%	0	-34%	84%	67%	0
c1ccc(Oc2cccc(OCCCCN3CCCC3)c2)cc1	0	0	-8.6	0	0	0	-	-	-	-	0	-	TRPC4 spec 2=0;TRPC4 spec=5.8%;HEK293 MPD ctr 2-1=262%;HEK293 MPD ctr-1=5.1%
SMILES	Kir21 inh	TRPC6 act	TRPC6 inh	TRPC4 inh	TRPC4 act	TRPC4 PAM	HEK293 MPD ctr-2	HEK293 MPD ctr 2-2	TRPC4 ctr mod	TRPC4/MOR inh 2	TRPC6 block conf	TRPC6 act conf	others
Cc1ccc2oc(C(=O)NCC3CCOCC3)c(C)c2c1	0	0	0	0	0	0	-	-	-	-	-	-
O=C(COc1ccc(F)cc1)NCCCn1ccnc1	0	0	0	0	0	0	-	-	-	-	-	-
CSc1ccc(CNC(=O)C2CCC(=O)N(CCc3cccc(F)c3)C2)cc1 (stereo not drawn)	0	0	0	0	0	0	-	-	-	-	-	-
CCCCCOC(=O)c1ccc(NC(=O)c2ccco2)cc1	0	0	-13	0	0	0	-	-	-	-	0	0	TRPC4 spec 2=0;TRPC4 spec=0;HEK293 MPD ctr 2-1=0;HEK293 MPD ctr-1=0
CN1CCN(S(=O)(=O)c2cccc(C(=O)NCCOc3ccccc3F)c2)CC1	0	0	0	0	0	0	-	-	-	-	-	-
CCCN(CCC)CC(O)Cn1cc(/C=C/C(=O)c2cccs2)c2ccccc21 (stereo not drawn)	0	0	-11	0	0	0	-	-	-	-	0	0	TRPC4 spec 2=24%;TRPC4 spec=9.6%;HEK293 MPD ctr 2-1=0;HEK293 MPD ctr-1=16%
O=C(/C=C/c1cn(CC(O)CN2CCCCC2)c2ccccc12)c1ccccc1 (stereo not drawn)	0	0	-6.4	0	0	0	294%	0	0	84%	74%	-
COc1ccc(Nc2c3c(nc4ccccc24)CCCC3)cc1OC	0	0	-6	0	0	0	0	0	0	44%	0	0
